This is a sample that favours compounds with a hit; in the whole collection about 3.9% have one here.
OX1R antag-1: antagonists of human orexin 1 receptor (OX1R); AID 485270, 2010; OX1R-expressing cells, FRET antagonist read-out; 330,000 tested, 1.8% active; Orexin/Hypocretin receptor type 1 (Homo sapiens), O43613; inhibition, % at 6.6 µM; in the data active = inhibition mostly above about 38%, no sharp cut-off; inactive = mostly below about 40%;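 note: 0% = agonist challenge alone and 100% = reference antagonist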
Target sequence (O43613 whole entry, looked up): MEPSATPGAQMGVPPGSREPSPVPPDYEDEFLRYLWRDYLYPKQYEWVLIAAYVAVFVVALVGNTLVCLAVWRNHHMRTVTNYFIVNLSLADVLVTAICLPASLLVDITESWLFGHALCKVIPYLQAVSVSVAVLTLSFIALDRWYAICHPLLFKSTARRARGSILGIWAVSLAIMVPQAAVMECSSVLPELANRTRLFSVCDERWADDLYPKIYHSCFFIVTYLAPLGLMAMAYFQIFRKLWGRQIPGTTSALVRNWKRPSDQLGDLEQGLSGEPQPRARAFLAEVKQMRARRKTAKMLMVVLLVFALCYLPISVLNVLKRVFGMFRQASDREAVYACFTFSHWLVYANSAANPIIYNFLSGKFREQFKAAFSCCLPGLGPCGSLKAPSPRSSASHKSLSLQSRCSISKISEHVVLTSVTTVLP
OX1R antag-2: OX1R (HCRTR1) antagonists, primary screen, fluorescence, CHO/OX1R cells, Fluo-8 calcium, orexin A. Orexin/Hypocretin receptor type 1 (Homo sapiens), O43613. Fluo-8 calcium fluorescence. inhibition, % at 5 µM. 330,000 tested, 0.43% active. AID 434989, 2010;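 active = inhibition above its plate's threshold, mean inhibition of all tested compounds on the plate plus 3 SD, cut at about 37% in these data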;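 note: 0% = orexin A challenge wells and 100% = SB-334867-A antagonist wells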
TAAR1 agonist: human TAAR1 agonists, primary screen, Fluo-8 calcium fluorescence, CHO RD-HGA16 cells; activation, % at 3 µM; vehicle wells 0%, saturating PEA agonist 100%; Trace amine-associated receptor 1 (Homo sapiens), Q96RJ0; 360,000 tested, 0.99% active;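 active = activation above the mean activation of all test compounds in the run plus 3 SD, cut at about 38% in these data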
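Repeats: no replicates (n 1) | Material: CHO-derived RD-HGA16 cells with stable Gα16 and human TAAR1 | Technique: Kinetic Fluo-8 calcium fluorescence | Schedule: 17-24 h seeding, 75 min 37 °C dye, 30 min RT | Evaluation: % activation from peak over basal fluorescence ratio, DMSO-to-PEA scaled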
TAAR1 antag: human TAAR1 antagonists, primary screen, Fluo-8 calcium fluorescence, CHO RD-HGA16 cells; 360,000 tested, 1.5% active; antagonist; Trace amine-associated receptor 1 (Homo sapiens), Q96RJ0; inhibition, % at 3 µM; AID 624466, 2012;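 active = inhibition above a per-plate cutoff, the mean inhibition of test compounds on that plate plus 3 SD, cut at about 49% in these data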;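 note: 0% = DMSO plus EC80 beta-PEA response and 100% = DMSO alone without agonist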
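Assay system: CHO-derived RD-HGA16 cells stably expressing human TAAR1 plus Gα16. Timing: 140 s kinetic read after compound, 140 s after agonist. Technique: kinetic Fluo-8 calcium fluorescence measurement. Measure: % inhibition of agonist calcium response.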
CHO parental Ca: ATP-evoked calcium signal inhibitors, parental CHO, primary screen, counter-screen for OX1R antagonist project, cell-based, fluorescence, Fluo-8 calcium dye; parental CHO-K1, ATP-induced calcium, Fluo-8 fluorescence; inhibition, % at 5.6 µM; AID 463079, 2010; 330,000 tested, 0.63% active;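 active = inhibition above that plate's mean sample inhibition plus 3 SD, cut at about 26% in these data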;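 note: 0% = ATP-challenged DMSO wells and 100% = DMSO wells without ATP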
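Test system: untransfected parental CHO cell line. Compound: one dose, 5.6 µM nominal. Detection: intracellular calcium via Fluo-8 no-wash fluorescent dye. Measure: % inhibition. Benchmarks: ATP-challenged DMSO wells low, unchallenged DMSO wells high.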
* hit, by the source's call; / = no result shown.

SMILES | OX1R antag-1 | OX1R antag-2 | TAAR1 agonist | TAAR1 antag | CHO parental Ca
CCc1cc(C(=O)NC2CCCc3c2cnn3-c2cccc(C)c2C)n(C)n1 (stereo not given) | 60* | 38 | 3 | 14 | 62*
Cn1ccnc1C(=O)c1ccc(NN)c([N+](=O)[O-])c1 | 53* | -36 | -1 | 1 | -16
CCCN1C(=O)/C(=C\C=C2/Sc3ccccc3N2CCO)SC1=S | 31 | 10 | 9 | 3 | -22
Cc1cc(N/N=C/c2ccc([N+](=O)[O-])o2)nc2ccccc12 | 42* | 25 | 12 | 34 | -6
C/C(=N\NC(=O)c1cc(O)ccc1O)c1cccc(NC(=O)c2ccc(Cl)cc2)c1 | 22 | -27 | 5 | 51* | -7
O=C1NC[C@@H](CCCCN2CCN(CCc3ccc(O)cc3)C(=O)C2=O)N(Cc2ccccc2)C1=O | / | / | 2 | -8 | /
O=C(COC(=O)c1cccc(NC(=O)c2ccco2)c1)c1ccc(Br)cc1 | 33 | 12 | 13 | 62* | 22
COc1ccc(NS(=O)(=O)c2ccc(Cl)c(C(=O)O)c2)cc1S(=O)(=O)N1CCCCC1 | 12 | 1 | 9 | -7 | 43*
Cc1ccc(S(=O)(=O)NNC(=O)Nc2ccc(Cl)c(Cl)c2)cc1 | 194* | -7 | 3 | 2 | 22
COc1cc(/C=C/c2[nH]c(=O)[nH]c(=O)c2[N+](=O)[O-])cc([N+](=O)[O-])c1O | 63* | -12 | 4 | -15 | -12
COc1ccc(Nc2n[nH]c(C)c2[N+](=O)[O-])cc1 | 18 | -13 | 1 | 6 | -9
CCOC(=O)C1=CCN(S(=O)(=O)c2cccc(Cl)c2)C1c1cccc(Br)c1 (stereo not given) | / | / | 3 | 24 | /
Cc1ccc(Nc2ccc([N+](=O)[O-])cn2)cc1Cl | / | / | 0 | 54* | /
CCOC(=O)c1ccc(NC(=O)CCc2nc(-c3ccc(C)cc3)no2)cc1 | 14 | 0 | 15 | 0 | 33*
O=C(CN1CCOCC1)NNC(=O)c1ccc([N+](=O)[O-])cc1 | 43* | -3 | 2 | -18 | -1
CN(c1ccccc1)S(=O)(=O)c1ccc(Cl)c(C(=O)OCC(=O)c2c(N)n(C)c(=O)n(C)c2=O)c1 | / | / | 12 | 61* | /
Cc1ccc(S(=O)(=O)N2CCOCC2)cc1C(=O)OCCOc1cccc(Cl)c1 | 10 | -15 | 0 | 1 | -16
CC(C)c1[nH]nc2c1C(Cc1ccccc1)C(C#N)=C(N)O2 (stereo not given) | -4 | -10 | 1 | -3 | -5
CCOC(=O)C1(Cc2ccccc2)CCN(Cc2cccc3c2OCO3)CC1 | 72* | 8 | 9 | 15 | -16
CC(Oc1cccc(Cl)c1)C(=O)Nc1ccc(S(=O)(=O)N(C)C2CCN(C)CC2)cc1 (stereo not given) | 1 | 10 | 42* | 11 | -2
CCN(CC(=O)Nc1c(Cl)cccc1Cl)C(=O)C1CCN(c2ncnc3sc(C)c(C)c23)CC1 | / | / | 5 | 3 | /
Clc1ccsc1-c1csc(-c2cccnc2)n1 | 71* | 17 | 2 | 5 | -18
NC(c1csc(Nc2cnccn2)n1)C1CCCCC1 (stereo not given) | / | / | 6 | -13 | /
COc1ccc(C(=O)NCC2CCN(C(=O)C(=O)c3cc4ccccc4o3)CC2)cc1 | / | / | -1 | 16 | /
COC(=O)Cn1cnc2c(NC(=O)c3ccccc3)ncnc21 | / | / | 1 | -14 | /
COC(=O)C1=C(C)N(Cc2ccc(C(F)(F)F)cc2)C(=NCc2ccc(C(F)(F)F)cc2)NC1c1ccccc1C(F)(F)F (stereo not given) | / | / | 3 | -31 | /
CC(C)(C)S(=O)N1Cc2cn(Cc3ccccc3)c(=O)cc2[C@H]1CCO (stereo not given in full) | / | / | 0 | 6 | /
COC(=O)c1cc2c(c3c4cc(F)ccc4n(S(=O)(=O)c4cccc(C)c4)c13)C(=O)N(c1ccc(OC)cc1)C2 | / | / | -1 | -33 | /
COc1ccc(NS(=O)(=O)c2ccc(NS(C)(=O)=O)cc2)cc1 | 5 | -2 | 18 | -9 | 7
COCc1[nH]nc2c1C(c1cccc(C(F)(F)F)c1)N(c1ccc(OC)cc1)C2=O (stereo not given) | / | / | 1 | -15 | /

Compound activity as filed in PubChem BioAssay.
